“And” between values parts separate entries of the source, which are not always exact repeats. Equal entries are not always repeated.
Tested on: Fibroblast
Assay: Multiplex assay against human fibroblast
Format: toxicity, cell-based
Conditions: number of replicates 2
Outline: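 Live cells were stained at seeding with Hoechst33342, BioTracker Green Microtubule Cytoskeleton Dye, MitoTracker Red and Annexin V Alexa Fluor 680, then imaged on a CQ1 microscope at 37°C and 5% CO2 after compound addition. CellPathfinder machine-learning gating split cells into Hoechst high-intensity objects or normal cells. Normal cells were split into healthy, pyknosed or fragmented nuclei, and pyknosed cells into mitotic or apoptotic. Tubulin, mitochondrial-mass and membrane-permeability phenotypes are per cents of healthy-nucleus cells.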

[1] = 12 h, 1 µM, compound concentration 1 uM
[2] = 12 h, 10 µM, compound concentration 10 uM
[3] = 24 h, 1 µM, compound concentration 1 uM
[4] = 24 h, 10 µM, compound concentration 10 uM
[5] = 48 h, 1 µM, compound concentration 1 uM
[6] = 48 h, 10 µM, compound concentration 10 uM

SMILES: CC(C)N(CCCCOCC(=O)NS(C)(=O)=O)c1cnc(-c2ccccc2)c(-c2ccccc2)n1 [SELEXIPAG]
- Population Apoptotic (%) [1]: 54% and 38%
- Population Fragmented Nuclei (%) [1]: 4% and 10%
- Population Healthy Nuclei (%) [1]: 77% and 72%
- Population Hoechst High Intensity Objects (%) [1]: 0%
- Population Membrane Permeable-Phenotype (%) [1]: 4%
- Population Mitochondria Different-Phenotype (%) [1]: 2% and 0%
- Population Mitotic Cells (%) [1]: 45% and 61%
- Population Normal (%) [1]: 100%
- Population Pyknosed Nuclei (%) [1]: 18% and 16%
- Population Tubulin-Different-Phenotype (%) [1]: 10% and 11%
- Total Cell Count [1]: 168 and 186
- Population Apoptotic (%) [2]: 56% and 54%
- Population Fragmented Nuclei (%) [2]: 7% and 14%
- Population Healthy Nuclei (%) [2]: 61% and 63%
- Population Hoechst High Intensity Objects (%) [2]: 0%
- Population Membrane Permeable-Phenotype (%) [2]: 0% and 6%
- Population Mitochondria Different-Phenotype (%) [2]: 1%
- Population Mitotic Cells (%) [2]: 43% and 45%
- Population Normal (%) [2]: 100% and 99%
- Population Pyknosed Nuclei (%) [2]: 31% and 21%
- Population Tubulin-Different-Phenotype (%) [2]: 2% and 10%
- Total Cell Count [2]: 148 and 221
- Population Apoptotic (%) [3]: 58% and 50%
- Population Fragmented Nuclei (%) [3]: 8% and 14%
- Population Healthy Nuclei (%) [3]: 75% and 65%
- Population Hoechst High Intensity Objects (%) [3]: 0%
- Population Membrane Permeable-Phenotype (%) [3]: 6% and 4%
- Population Mitochondria Different-Phenotype (%) [3]: 0%
- Population Mitotic Cells (%) [3]: 41% and 50%
- Population Normal (%) [3]: 99% and 100%
- Population Pyknosed Nuclei (%) [3]: 16% and 20%
- Population Tubulin-Different-Phenotype (%) [3]: 7% and 8%
- Total Cell Count [3]: 175 and 190
- Population Apoptotic (%) [4]: 56% and 50%
- Population Fragmented Nuclei (%) [4]: 6% and 13%
- Population Healthy Nuclei (%) [4]: 63% and 65%
- Population Hoechst High Intensity Objects (%) [4]: 0%
- Population Membrane Permeable-Phenotype (%) [4]: 2% and 6%
- Population Mitochondria Different-Phenotype (%) [4]: 1%
- Population Mitotic Cells (%) [4]: 43% and 50%
- Population Normal (%) [4]: 100% and 99%
- Population Pyknosed Nuclei (%) [4]: 30% and 21%
- Population Tubulin-Different-Phenotype (%) [4]: 6% and 8%
- Total Cell Count [4]: 152 and 221
- Population Apoptotic (%) [5]: 80% and 40%
- Population Fragmented Nuclei (%) [5]: 8% and 11%
- Population Healthy Nuclei (%) [5]: 79% and 75%
- Population Hoechst High Intensity Objects (%) [5]: 0%
- Population Membrane Permeable-Phenotype (%) [5]: 4% and 6%
- Population Mitochondria Different-Phenotype (%) [5]: 0%
- Population Mitotic Cells (%) [5]: 20% and 60%
- Population Normal (%) [5]: 99%
- Population Pyknosed Nuclei (%) [5]: 11% and 12%
- Population Tubulin-Different-Phenotype (%) [5]: 4% and 3%
- Total Cell Count [5]: 169 and 204
- Population Apoptotic (%) [6]: 90% and 59%
- Population Fragmented Nuclei (%) [6]: 8% and 11%
- Population Healthy Nuclei (%) [6]: 71% and 68%
- Population Hoechst High Intensity Objects (%) [6]: 0%
- Population Membrane Permeable-Phenotype (%) [6]: 0% and 4%
- Population Mitochondria Different-Phenotype (%) [6]: 0%
- Population Normal (%) [6]: 100%
- Population Pyknosed Nuclei (%) [6]: 19%
- Population Tubulin-Different-Phenotype (%) [6]: 3% and 7%
- Total Cell Count [6]: 151 and 212

SMILES: CN(C)[C@H]1CC[C@H](Nc2ncc3ncnc(Nc4ccc(F)c(Cl)c4)c3n2)CC1
- Population Apoptotic (%) [1]: 68% and 45%
- Population Fragmented Nuclei (%) [1]: 26% and 29%
- Population Healthy Nuclei (%) [1]: 54% and 50%
- Population Hoechst High Intensity Objects (%) [1]: 1% and 0%
- Population Membrane Permeable-Phenotype (%) [1]: 4% and 9%
- Population Mitochondria Different-Phenotype (%) [1]: 1%
- Population Mitotic Cells (%) [1]: 31% and 55%
- Population Normal (%) [1]: 98% and 99%
- Population Pyknosed Nuclei (%) [1]: 18% and 19%
- Population Tubulin-Different-Phenotype (%) [1]: 16% and 11%
- Total Cell Count [1]: 309 and 205
- Population Apoptotic (%) [2]: 31% and 27%
- Population Fragmented Nuclei (%) [2]: 30% and 24%
- Population Healthy Nuclei (%) [2]: 45% and 51%
- Population Hoechst High Intensity Objects (%) [2]: 18% and 10%
- Population Membrane Permeable-Phenotype (%) [2]: 2% and 3%
- Population Mitochondria Different-Phenotype (%) [2]: 0%
- Population Mitotic Cells (%) [2]: 68% and 72%
- Population Normal (%) [2]: 81% and 89%
- Population Pyknosed Nuclei (%) [2]: 24% and 23%
- Population Tubulin-Different-Phenotype (%) [2]: 4% and 3%
- Total Cell Count [2]: 681 and 574
- Population Apoptotic (%) [3]: 54% and 67%
- Population Fragmented Nuclei (%) [3]: 28% and 20%
- Population Healthy Nuclei (%) [3]: 48% and 63%
- Population Hoechst High Intensity Objects (%) [3]: 0%
- Population Membrane Permeable-Phenotype (%) [3]: 3% and 6%
- Population Mitochondria Different-Phenotype (%) [3]: 1% and 2%
- Population Mitotic Cells (%) [3]: 45% and 32%
- Population Normal (%) [3]: 100% and 99%
- Population Pyknosed Nuclei (%) [3]: 23% and 16%
- Population Tubulin-Different-Phenotype (%) [3]: 11% and 13%
- Total Cell Count [3]: 208 and 288
- Population Apoptotic (%) [4]: 18% and 27%
- Population Fragmented Nuclei (%) [4]: 27% and 28%
- Population Healthy Nuclei (%) [4]: 44% and 47%
- Population Hoechst High Intensity Objects (%) [4]: 19% and 27%
- Population Membrane Permeable-Phenotype (%) [4]: 6% and 3%
- Population Mitochondria Different-Phenotype (%) [4]: 0% and 1%
- Population Mitotic Cells (%) [4]: 81% and 72%
- Population Normal (%) [4]: 80% and 72%
- Population Pyknosed Nuclei (%) [4]: 27% and 24%
- Population Tubulin-Different-Phenotype (%) [4]: 5% and 4%
- Total Cell Count [4]: 464 and 636
- Population Apoptotic (%) [5]: 68% and 56%
- Population Fragmented Nuclei (%) [5]: 22% and 32%
- Population Healthy Nuclei (%) [5]: 61% and 50%
- Population Hoechst High Intensity Objects (%) [5]: 2% and 0%
- Population Membrane Permeable-Phenotype (%) [5]: 7% and 9%
- Population Mitochondria Different-Phenotype (%) [5]: 0%
- Population Mitotic Cells (%) [5]: 31% and 43%
- Population Normal (%) [5]: 97% and 99%
- Population Pyknosed Nuclei (%) [5]: 15% and 17%
- Population Tubulin-Different-Phenotype (%) [5]: 10% and 6%
- Total Cell Count [5]: 264 and 218
- Population Apoptotic (%) [6]: 20% and 21%
- Population Fragmented Nuclei (%) [6]: 31% and 34%
- Population Healthy Nuclei (%) [6]: 38% and 37%
- Population Hoechst High Intensity Objects (%) [6]: 22% and 26%
- Population Membrane Permeable-Phenotype (%) [6]: 5% and 1%
- Population Mitochondria Different-Phenotype (%) [6]: 0%
- Population Mitotic Cells (%) [6]: 79% and 78%
- Population Normal (%) [6]: 77% and 73%
- Population Pyknosed Nuclei (%) [6]: 30% and 27%
- Population Tubulin-Different-Phenotype (%) [6]: 5% and 2%
- Total Cell Count [6]: 527 and 613

— ChEMBL document CHEMBL5303300, “EUbOPEN Chemogenomics Library - Multiplex” (2023)
